Measurements published in ChEMBL document CHEMBL3351594, “Cytotoxic dimeric epipolythiodiketopiperazines from the ascomycetous fungus Preussia typharum” (J Nat Prod, 2014).
Activity calls are given as the source filed them. The calls are words filed in the database; no cut-off is given here.

Tests used:
[1] = Cytotoxicity against human MIAPaCa2 cells after 24 hrs by MTT assay; type: functional, cell-based; conditions: MIA PaCa-2, 24 h
MIA PaCa-2 = experiment: Cytotoxicity against human MIAPaCa2 cells up to 30 uM after 24 hrs by MTT assay; type: functional, cell-based
[2] = Cytotoxicity against human P-gp expressing SKOV3-M6/6 cells by SRB assay; type: functional
In short: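 SRB assay in SK-OV-3/MDR-1-6/6 cells, a single-cell clone of SKOV-3/MDR1 (P-gp). Percent cell growth follows Boyd et al. GI50 was derived from dose–response curves of percent growth. Results are mean ± SE of n = 3 or 4 independent experiments. Relative resistance is calculated against parental SK-OV-3.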

SK-OV-3 = experiment: Resistance ratio of GI50 for human P-gp expressing SKOV3-M6/6 cells to GI50 for human SKOV3 cells; type: functional
In short: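 SRB assay in SK-OV-3 and its P-gp/MDR1 single-cell clone SK-OV-3/MDR-1-6/6; GI50 from percent growth dose–response curves, n = 3 or 4 independent experiments; relative resistance taken as ratio of GI50 in the MDR line to parental.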

[3] = Cytotoxicity against human SKOV3 cells by SRB method; type: functional; conditions: SK-OV-3
In short: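 SRB assay in SK-OV-3 cells; percent cell growth per Boyd et al.; GI50, TGI and LC50 fitted from dose–response curves of percent growth; mean ± SE, n = 3 or 4 independent experiments.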

mTORC1 (Homo sapiens) = mTORC1 (Homo sapiens) (UniProt P42345+Q8N122+Q9BVC4); conditions: HeLa, 100 nM
mTORC1 (Homo sapiens), sequence (Q8N122 whole entry, looked up, other chains not shown): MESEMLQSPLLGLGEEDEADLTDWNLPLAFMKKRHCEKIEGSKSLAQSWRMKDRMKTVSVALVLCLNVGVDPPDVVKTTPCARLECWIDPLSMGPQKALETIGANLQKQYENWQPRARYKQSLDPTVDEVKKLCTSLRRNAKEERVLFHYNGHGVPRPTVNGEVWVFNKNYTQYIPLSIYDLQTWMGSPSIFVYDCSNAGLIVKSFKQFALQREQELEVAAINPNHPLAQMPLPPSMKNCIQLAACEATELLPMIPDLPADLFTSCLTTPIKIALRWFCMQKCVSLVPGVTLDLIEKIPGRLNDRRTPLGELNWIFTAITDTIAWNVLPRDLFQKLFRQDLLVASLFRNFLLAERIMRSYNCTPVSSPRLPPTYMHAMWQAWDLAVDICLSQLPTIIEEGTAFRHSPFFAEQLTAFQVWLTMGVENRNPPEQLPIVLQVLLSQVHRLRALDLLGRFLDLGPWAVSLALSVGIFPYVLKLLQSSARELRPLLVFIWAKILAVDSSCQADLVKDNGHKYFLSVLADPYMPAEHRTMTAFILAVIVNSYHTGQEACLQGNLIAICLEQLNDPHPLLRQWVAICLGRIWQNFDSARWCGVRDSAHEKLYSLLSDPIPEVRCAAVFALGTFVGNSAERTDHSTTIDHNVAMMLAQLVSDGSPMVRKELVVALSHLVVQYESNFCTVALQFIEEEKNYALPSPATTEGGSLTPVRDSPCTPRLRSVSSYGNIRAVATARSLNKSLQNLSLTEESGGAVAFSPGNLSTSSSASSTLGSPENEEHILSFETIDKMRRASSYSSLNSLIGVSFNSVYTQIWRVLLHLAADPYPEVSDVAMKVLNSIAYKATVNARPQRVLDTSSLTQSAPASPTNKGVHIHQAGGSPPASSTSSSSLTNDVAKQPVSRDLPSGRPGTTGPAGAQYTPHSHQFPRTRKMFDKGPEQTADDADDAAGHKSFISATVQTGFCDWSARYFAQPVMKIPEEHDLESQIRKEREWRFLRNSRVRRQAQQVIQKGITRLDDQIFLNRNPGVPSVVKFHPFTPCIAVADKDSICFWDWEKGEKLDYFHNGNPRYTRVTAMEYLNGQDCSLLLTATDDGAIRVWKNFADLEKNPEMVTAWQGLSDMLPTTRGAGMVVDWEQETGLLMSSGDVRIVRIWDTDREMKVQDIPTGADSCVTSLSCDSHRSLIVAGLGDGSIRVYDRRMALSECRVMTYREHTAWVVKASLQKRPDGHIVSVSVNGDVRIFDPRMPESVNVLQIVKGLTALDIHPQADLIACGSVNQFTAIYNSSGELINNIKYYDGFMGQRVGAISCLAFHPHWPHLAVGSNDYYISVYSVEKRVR
mTORC1 (Homo sapiens), sequence (Q9BVC4 whole entry, looked up, other chains not shown): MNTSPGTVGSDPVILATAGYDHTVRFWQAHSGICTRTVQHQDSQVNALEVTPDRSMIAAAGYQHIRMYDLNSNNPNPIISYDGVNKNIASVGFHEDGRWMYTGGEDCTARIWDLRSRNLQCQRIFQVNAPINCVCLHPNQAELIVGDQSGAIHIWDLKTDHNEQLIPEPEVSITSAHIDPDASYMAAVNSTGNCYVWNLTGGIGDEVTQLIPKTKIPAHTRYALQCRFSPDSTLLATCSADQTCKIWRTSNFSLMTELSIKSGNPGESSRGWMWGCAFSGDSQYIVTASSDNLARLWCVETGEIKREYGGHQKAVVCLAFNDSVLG

| SMILES | IC50 [1] | Activity (MIA PaCa-2) | also measured |
| --- | --- | --- | --- |
| CC(C)[C@@]12SS[C@]3(C(=O)N1C)[C@@H](O)[C@]1(C45c6ccccc6N[C@H]4N4C(=O)[C@]6(CO)SSSS[C@]4(C(=O)N6C)[C@H]5O)c4ccccc4N[C@@H]1N3C2=O (stereo not given in full) | 43.1 nM |  |  |
| CS[C@@]1(C(C)C)C(=O)N2[C@H]3N(C)c4ccccc4[C@@]3(C34c5ccccc5N[C@H]3N3C(=O)[C@@](CO)(SC)N(C)C(=O)[C@]3(SC)[C@H]4O)[C@H](O)[C@]2(SC)C(=O)N1C (stereo not given in full) |  | inactive |  |
| CS[C@@]1(C(C)C)C(=O)N2[C@H]3Nc4ccccc4[C@@]3(C34c5ccccc5N[C@H]3N3C(=O)[C@@](CO)(SC)N(C)C(=O)[C@]3(SC)[C@H]4O)[C@H](O)[C@]2(SC)C(=O)N1C (stereo not given in full) |  | inactive |  |
| CC(C)[C@@]12SS[C@]3(C(=O)N1C)[C@@H](O)[C@]1(C45c6ccccc6N[C@H]4N4C(=O)[C@@]6(CO)SSSS[C@@]4(C(=O)N6C)[C@H]5O)c4ccccc4N[C@@H]1N3C2=O (stereo not given in full) | 9.1 nM |  |  |
| CC(C)[C@@]12SS[C@]3(C(=O)N1C)[C@@H](O)[C@]1(C45c6ccccc6N[C@H]4N4C(=O)[C@]6(CO)SS[C@]4(C(=O)N6C)[C@H]5O)c4ccccc4N[C@@H]1N3C2=O (stereo not given in full) | 33.6 nM |  |  |
| CS[C@@]1(C(C)C)C(=O)N2[C@H]3Nc4ccccc4[C@@]3(C34c5ccccc5N(C)[C@H]3N3C(=O)[C@@](CO)(SC)N(C)C(=O)[C@]3(SC)[C@H]4O)[C@H](O)[C@]2(SC)C(=O)N1C (stereo not given in full) |  | inactive |  |
| CC(=O)O[C@H]1C(=O)[C@@]2(C)[C@H]([C@H](OC(=O)c3ccccc3)[C@]3(O)C[C@H](OC(=O)[C@H](O)[C@@H](NC(=O)c4ccccc4)c4ccccc4)C(C)=C1C3(C)C)[C@]1(OC(C)=O)CO[C@@H]1C[C@@H]2O [PACLITAXEL] |  |  | GI50 [2]: 600 nM; Ratio (SK-OV-3): 127; GI50 [3]: 4.7 nM |
| CO[C@H]1C[C@@H]2CC[C@@H](C)[C@@](O)(O2)C(=O)C(=O)N2CCCC[C@H]2C(=O)O[C@H]([C@H](C)C[C@@H]2CC[C@@H](O)[C@H](OC)C2)CC(=O)[C@H](C)/C=C(\C)[C@@H](O)[C@@H](OC)C(=O)[C@H](C)C[C@H](C)/C=C/C=C/C=C/1C |  |  | inhibition (mTORC1 (Homo sapiens)): Active |
